Rows were chosen to be rich in hits. Some 11% of all compounds tested hit in one or more screens of this group.
mHtt clearance: compounds clearing mutant huntingtin protein; inhibition, % at 1.5 µM; HeLa Exon1htt(103Q)mCFP, aggregate imaging; zero = plate's median compound well; hit rate 0.42% among 47,000;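 active = inhibition of aggregate fluorescence above about 70%, also judged a hit by eye on the cell image, limit read from the data, passing the limit was not always enough; inconclusive = no rule stated for this call; inactive = not judged a hit on image review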;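 note: cells exposed to compound for three days before fixation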
M1 antag: blocks the rat M1 muscarinic receptor response to acetylcholine; B-score at 10 µM; hit rate 3.4% among 64,000; P08482; AID 628; CHO-M1 cells, Fluo-4 calcium, ACh EC80 antagonist mode; active compounds read low;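 active = calcium fluorescence response, raw or row-and-column corrected B-score, differing from the plate sample mean either way at a set confidence level, mostly lower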
D1 allo mod: D1 dopamine receptor (human) allosteric modulation; AID 641; B-score at 10 µM; P21728; hit rate 5.9% among 58,000; HEK293 D1, CRE-luciferase, dopamine EC30 potentiation; actives deviate in either direction;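 active = luminescence count or its row- and column-corrected plate score outside the 99.7% band of the plate's sample wells, on either side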
M1 agonist: M1 muscarinic receptor agonism | CHO-M1 cells, Fluo-4 calcium fluorescence, agonist mode; active compounds read high | B-score at 10 µM | hit rate 3% among 64,000;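 active = fluorescence rise, raw or as B-score row- and column-corrected plate score, outside the 99.7% band of its plate's samples, either direction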
SF1 activator: SF-1 (human) activation. activation, % at 10 µM. CHO-K1 Gal4-SF-1 LBD luciferase reporter; % increase over DMSO SF-1-specific signal. Q13285. AID 522. hit rate 1.9% among 65,000;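 active = activation above the mean activation of all tested compounds plus 3 SD, cut at about 50% in these data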
Target sequence (Q13285 whole entry, looked up, the tested form may be a part): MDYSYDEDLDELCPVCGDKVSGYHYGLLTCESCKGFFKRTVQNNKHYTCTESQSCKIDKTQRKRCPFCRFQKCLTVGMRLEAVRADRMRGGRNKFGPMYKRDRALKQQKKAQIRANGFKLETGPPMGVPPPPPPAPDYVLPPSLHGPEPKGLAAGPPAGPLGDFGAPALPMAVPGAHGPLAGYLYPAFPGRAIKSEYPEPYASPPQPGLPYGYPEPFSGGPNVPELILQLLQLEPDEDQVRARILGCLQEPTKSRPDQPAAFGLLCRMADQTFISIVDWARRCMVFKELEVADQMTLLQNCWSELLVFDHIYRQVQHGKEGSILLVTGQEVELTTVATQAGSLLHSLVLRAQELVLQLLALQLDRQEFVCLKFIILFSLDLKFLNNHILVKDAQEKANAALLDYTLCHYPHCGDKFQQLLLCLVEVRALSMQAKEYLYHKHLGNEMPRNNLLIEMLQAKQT
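Material: Transient Gal4-SF-1 LBD reporter, CHO-K1 | Input: 4,000 cells/well | Dosing: One dose, 10 µM compound, 1% DMSO | Incubation: 20 h compound treatment, 37 °C | Detection: SteadyLite luciferase luminescence | Evaluation: Percent activation relative to DMSO median and mock-transfected background | Benchmarks: DMSO-treated SF-1-transfected cells as negative, DMSO-treated mock-transfected cells lacking SF-1 as background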
RORa activator: activates the human nuclear receptor RORA. P35398. CHO-K1 Gal4-RORA LBD luciferase reporter, luminescence; percent increase over mock-subtracted basal signal. activation, % at 10 µM. hit rate 1.5% among 65,000;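 active = activation above the mean of all tested compounds plus 3 SD, cut at about 49% in these data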
A number is an active result.

What do the screens show for `COc1ccc(NC(=O)c2cc(-c3ccccc3OC)on2)cc1`?
M1 antag: inactive; D1 allo mod: inactive; M1 agonist: inactive; SF1 activator: inactive; RORa activator: 49

What do the screens show for `CN(C)c1ccc(C(=O)OCC(=O)c2cccs2)cc1`?
M1 antag: inactive; D1 allo mod: inactive; M1 agonist: inactive; SF1 activator: 52.5; RORa activator: inactive

How did CCN(CC)c1ccc(C(=O)Nc2cccc(F)c2)cc1 do in these assays?
mHtt clearance: inactive; M1 antag: inactive; D1 allo mod: inactive; M1 agonist: inactive; SF1 activator: 54; RORa activator: inactive

Results for COc1ccccc1CC(=O)N1CCCC1 ?
M1 antag: inactive; D1 allo mod: inactive; M1 agonist: inactive; SF1 activator: inactive; RORa activator: inactive

What do the screens show for `CCOc1ccc(N(CC(=O)NCC2CCCO2)C(=O)CCC(=O)Nc2ccccn2)cc1` (centres undefined)?
mHtt clearance: inactive

What do the screens show for `Cc1ccc(-n2ncc3c(N4CCCC(C)C4)ncnc32)c(C)c1` (centres undefined)?
M1 antag: inactive; D1 allo mod: inactive; M1 agonist: inactive; SF1 activator: 58.7; RORa activator: inactive

What do the screens show for `O=C(Nc1ccc(S(=O)(=O)N2CCCCCC2)cc1)c1ccc(Br)o1`?
mHtt clearance: inactive; M1 antag: inactive; D1 allo mod: inactive; M1 agonist: inactive; SF1 activator: inactive; RORa activator: 50.0

Results for CCn1cc(Br)c(C(=O)Nc2cccc(SC)c2)n1 ?
mHtt clearance: inactive; M1 antag: inactive; D1 allo mod: inactive; M1 agonist: inactive; SF1 activator: 50; RORa activator: inactive

How did COc1ccc(-c2nc(-c3ccc(Br)o3)no2)cc1OC do in these assays?
mHtt clearance: inactive; M1 antag: inactive; D1 allo mod: inactive; M1 agonist: inactive; SF1 activator: 86.7; RORa activator: 60.5

What do the screens show for `COCCCNC(=O)C1CCCN(C(=O)Nc2ccc(OC)cc2)C1` (centres undefined)?
mHtt clearance: inactive; M1 antag: inactive; D1 allo mod: inactive; M1 agonist: inactive; SF1 activator: inactive; RORa activator: inactive

How did CCCCOc1ccc(CNn2c(C)nc3ccccc3c2=O)cc1 do in these assays?
mHtt clearance: inactive; M1 antag: inactive; M1 agonist: inactive; SF1 activator: inactive; RORa activator: inactive

How did COc1ccc(-n2ncc3c(NCc4ccco4)ncnc32)cc1 do in these assays?
mHtt clearance: inactive; M1 antag: inactive; D1 allo mod: inactive; M1 agonist: inactive; SF1 activator: 68.7; RORa activator: 61.6

What do the screens show for `CCOc1cc(-c2cc(-c3ccc(C)o3)nc(N)c2C#N)ccc1O`?
mHtt clearance: inactive

Results for O=C(c1ccco1)N1CCN(Cc2cccc(F)c2)CC1 ?
mHtt clearance: inactive; M1 antag: inactive; D1 allo mod: inactive; M1 agonist: inactive; SF1 activator: inactive; RORa activator: inactive

What do the screens show for `C=CCSc1nc2c(cc1C#N)CCC2`?
mHtt clearance: inactive; M1 antag: inactive; D1 allo mod: inactive; M1 agonist: inactive; SF1 activator: inactive; RORa activator: inactive

How did CCOC(=O)C1CCCN(c2nc3ccccc3nc2C(C#N)C(=O)NCc2ccccc2)C1 (centres undefined) do in these assays?
M1 antag: inactive; D1 allo mod: inactive; M1 agonist: 20.9; SF1 activator: inactive; RORa activator: inactive

Results for O=C(CN1C(=O)NC2(CCCCCC2)C1=O)c1ccc2c(c1)OCCO2 ?
mHtt clearance: inactive; M1 antag: inactive; D1 allo mod: inactive; M1 agonist: inactive; SF1 activator: 88.7; RORa activator: inactive

What do the screens show for `O=C(COc1ncnc2ccccc12)NCCCN1CCCC1=O`?
mHtt clearance: inactive; M1 antag: inactive; D1 allo mod: inactive; M1 agonist: inactive; SF1 activator: inactive; RORa activator: inactive

What do the screens show for `CCCCn1nnnc1NCc1ccc(C)s1`?
mHtt clearance: inactive

How did COc1ccc(-n2ncc3c(NCCCN4CCOCC4)ncnc32)cc1 do in these assays?
M1 antag: inactive; D1 allo mod: inactive; M1 agonist: inactive; SF1 activator: 53.3; RORa activator: inactive

What do the screens show for `O=c1c2c3nc4ccccc4nc3n(-c3ccc4c(c3)OCCO4)c2ncn1CC1CCCO1` (centres undefined)?
M1 antag: -1.76; D1 allo mod: inactive; M1 agonist: inactive; SF1 activator: inactive; RORa activator: inactive

Assay outcomes from PubChem.
